According to ChEMBL document CHEMBL1130202, “Biologically active heteroarotinoids exhibiting anticancer activity and decreased toxicity” (J Med Chem, 1997):
Activity calls are given as the source filed them. No cut-off for these calls is given here.

Experiments:
Mus musculus [1] = species: Mus musculus; test: Fracture incidence in mouse at low dose; 0/8
Mus musculus [2] = species: Mus musculus; test: Calculated 30-day maximally tolerated dose based on 10% weight loss in mice at high dose; type: functional
Mus musculus [3] = species: Mus musculus; test: Effect of compound on right testicle to body weight ratios in mice at low dose on day 65; type: functional
How it was run: (§1)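 Male B6D2F1 mice dosed daily by gavage with compound in corn oil; vehicle 1 (corn oil) controls run to termination on day 65. Low, mid 1, mid 2 and high dose groups, with dosage increases partway through the study. Organ-to-body weight ratios (×1000) taken at necropsy on day 65, reported as mean ± SD for 4 to 8 animals and as % difference from vehicle.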

Mus musculus [4] = species: Mus musculus; test: Effect of compound on serum triglycerides levels in mice at low dose on day 29; type: functional
How it was run: (§2)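 Male B6D2F1 mice dosed daily by oral gavage in corn oil at low, mid 1, mid 2 or high dose. Blood sampled on set days (8, 29, 36, 65) for clinical chemistry, serum alkaline phosphatase and triglycerides. Group mean ± SD reported as % relative to vehicle 1; significance p < 0.05 versus corn oil vehicle.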

Mus musculus [5] = species: Mus musculus; test: Total dose of 10% weight loss in mice at mid dose 2; type: functional
Mus musculus [6] = species: Mus musculus; test: Calculated 30-day maximally tolerated dose based on 10% weight loss in mice at mid dose 2; type: functional
Mus musculus [7] = species: Mus musculus; test: Calculated 30-day maximally tolerated dose based on 10% weight loss in mice at mid dose 1; type: functional
Mus musculus [8] = species: Mus musculus; test: Effect of compound on adrenal to body weight ratios in mice at mid dose 1 on day 65; type: functional
How it was run: as §1

Mus musculus [9] = species: Mus musculus; test: Average number of fractures per mouse at low dose
Mus musculus [10] = species: Mus musculus; test: Approximate day to 10% weight loss in mice at high dose; type: functional
How it was run: (§3)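 Male B6D2F1 mice dosed daily by gavage in corn oil; body weights followed to termination (day 65, or day 25 for TTNPB 0.01/0.05 mg/kg/day groups) and compared with the matching vehicle group. Value is approximate day of onset of 10% body weight reduction versus vehicle.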

Mus musculus [11] = species: Mus musculus; test: Effect of compound on serum triglycerides levels in mice at mid dose 1 on day 29; type: functional
How it was run: (§4)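 Male B6D2F1 mice were gavaged daily with compound in corn oil at low, mid 1, mid 2 or high dose. Serum triglycerides and circulating white blood cells were measured on the stated day (8, 29, 36, 65). Values are group mean ± SD expressed as % relative to corn-oil vehicle, with significance at p ≤ 0.05.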

Mus musculus [12] = species: Mus musculus; test: Effect of compound on right testicle to body weight ratios in mice at mid dose 2 on day 65; type: functional
How it was run: as §1

Mus musculus [13] = species: Mus musculus; test: Total dose of 10% weight loss in mice at high dose; type: functional
Mus musculus [14] = species: Mus musculus; test: Skin scaling in mice at mid dose 2 with Hypervitaminosis; 0/16; type: functional, organism-based
How it was run: (§5)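 Male B6D2F1 mice were dosed daily by gavage in corn oil and observed for skin scaling of the ears, mouth, nose, eyelids, feet, tail or ventral body. Results are given as affected animals over animals in the group, with the day of first observation.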

Mus musculus [15] = species: Mus musculus; test: Skin scaling in mice at low dose with Hypervitaminosis; 0/16; type: functional, organism-based
How it was run: as §5

Mus musculus [16] = species: Mus musculus; test: Effect of compound on thymus to body weight ratios in mice at mid dose 1 on day 65; type: functional
How it was run: (§6)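 Male B6D2F1 mice were dosed daily by gavage in corn oil, with TTNPB given at 0.1–0.8 or 0.01/0.05 mg/kg/day. Thymus-to-body weight ratio (×1000) was taken at necropsy on day 65 against vehicle 1, or on day 25 for the 0.01/0.05 groups against vehicle 2. Mean ± SD of 4–8 animals, reported as % difference from vehicle.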

Mus musculus [17] = species: Mus musculus; test: Effect of compound on Spleen to body weight ratios in mice at mid dose 1 on day 65; type: functional
How it was run: as §1

Mus musculus [18] = species: Mus musculus; test: Calculated 30-day maximally tolerated dose based on 10% weight loss in mice at low dose; type: functional
Mus musculus [19] = species: Mus musculus; test: Approximate day to 10% weight loss in mice at low dose; type: functional
How it was run: as §3

Mus musculus [20] = species: Mus musculus; test: Effect of compound on adrenal to body weight ratios in mice at low dose on day 65; type: functional
How it was run: as §1

Mus musculus [21] = species: Mus musculus; test: Effect of compound on white blood cells levels in mice at mid dose 2 on day 65; type: functional
How it was run: as §4

Mus musculus [22] = species: Mus musculus; test: Effect of compound on serum Alkaline phosphatase levels in mice at high dose on day 36; type: functional
How it was run: as §2

Mus musculus [23] = species: Mus musculus; test: Effect of compound on right testicle to body weight ratios in mice at mid dose 1 on day 65; type: functional
How it was run: as §1

CC-B = test: Relative transcriptional activation activity relative to t-RA; type: functional, Homo sapiens
How it was run: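 CC-B reporter cells (CC-1 cervical line carrying a CAT gene under a RARE with a tk promoter) were seeded at 4×10^5 cells/well in MEM with nonessential amino acids, pyruvate and 10% FBS, the serum lots having negligible t-RA by HPLC. Triplicate cultures were screened at 10^-6 M with 0.1% DMSO final. After 48 h, CAT activity ([3H]acetyl-CoA) per mg protein was taken as treated/control and expressed relative to t-RA. Average of three experiments.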

Mus musculus [24] = species: Mus musculus; test: Approximate day to 10% weight loss in mice at mid dose 2; type: functional
How it was run: as §3

Mus musculus [25] = species: Mus musculus; test: Effect of compound on serum Alkaline phosphatase levels in mice at mid dose 2 on day 65; type: functional
How it was run: as §2

Mus musculus [26] = species: Mus musculus; test: Effect of compound on serum Alkaline phosphatase levels in mice at low dose on day 65; type: functional
How it was run: as §2

Mus musculus [27] = species: Mus musculus; test: Average number of fractures per mouse at high dose
Mus musculus [28] = species: Mus musculus; test: Average number of fractures per mouse at mid dose 2
Mus musculus [29] = species: Mus musculus; test: Effect of compound on thymus to body weight ratios in mice at low dose on day 65; type: functional
How it was run: as §6

Mus musculus [30] = species: Mus musculus; test: Effect of compound on serum triglycerides levels in mice at high dose on day 29; type: functional
How it was run: as §2

Mus musculus [31] = species: Mus musculus; test: Effect of compound on adrenal to body weight ratios in mice at mid dose 2 on day 65; type: functional
How it was run: as §1

Mus musculus [32] = species: Mus musculus; test: Effect of compound on adrenal to body weight ratios in mice at high dose on day 65; type: functional
How it was run: as §1

Mus musculus [33] = species: Mus musculus; test: Total dose of 10% weight loss in mice at low dose; type: functional
Mus musculus [34] = species: Mus musculus; test: Total dose of 10% weight loss in mice at mid dose 1; type: functional
Mus musculus [35] = species: Mus musculus; test: Enlarged spleen in Gross pathological observations in mice with hypervitaminosis A at low dose with gross observations/total number of mice in group; 0/16; type: functional, organism-based
Mus musculus [36] = species: Mus musculus; test: Approximate day to 10% weight loss in mice at mid dose 1; type: functional
How it was run: as §3

Mus musculus [37] = species: Mus musculus; test: Effect of compound on Spleen to body weight ratios in mice at mid dose 2 on day 65; type: functional
How it was run: as §1

Mus musculus [38] = species: Mus musculus; test: Effect of compound on serum triglycerides levels in mice at mid dose 2 on day 29; type: functional
How it was run: as §4

Mus musculus [39] = species: Mus musculus; test: Effect of compound on thymus to body weight ratios in mice at mid dose 2 on day 65; type: functional
How it was run: as §6

With `CC(/C=C/C=C(\C)c1ccc2c(c1)C(C)(C)CCO2)=C\C(=O)O` the Activity (Mus musculus [1]) was “inactive”, the Max tolerated dose (Mus musculus [2]) was 31.8 mg/kg and the Activity (Mus musculus [3]) was 3.2. The Activity (Mus musculus [4]) was 179.4, the Dose (Mus musculus [5]) was 732.4 mg/kg and the Max tolerated dose (Mus musculus [6]) was 24.4 mg/kg. It also gave a Max tolerated dose (Mus musculus [7]) of over 13.8 mg/kg, an Activity (Mus musculus [8]) of 0.3 and an Activity (Mus musculus [9]) of 0. It also gave an Activity (Mus musculus [10]) of 53, an Activity (Mus musculus [11]) of 167.3 and an Activity (Mus musculus [12]) of 3.3. For the same compound, the Dose (Mus musculus [13]) was 952.8 mg/kg, the Activity (Mus musculus [14]) was “inactive” and the Activity (Mus musculus [15]) was “inactive”. It also gave an Activity (Mus musculus [16]) of 1.6, an Activity (Mus musculus [17]) of 2.5 and a Max tolerated dose (Mus musculus [18]) of over 6.9 mg/kg. It also gave an Activity (Mus musculus [19]) of over 65, an Activity (Mus musculus [20]) of 0.3 and an Activity (Mus musculus [21]) of 4.51. The Activity (Mus musculus [22]) was 91.9, the Activity (Mus musculus [23]) was 2.9 and the Relative activity (CC-B) was 50. For the same compound, the Activity (Mus musculus [24]) was 61, the Activity (Mus musculus [25]) was 136.8 and the Activity (Mus musculus [26]) was 115.7. It also gave an Activity (Mus musculus [27]) of 1, an Activity (Mus musculus [28]) of 0.6 and an Activity (Mus musculus [29]) of 1.6. The Activity (Mus musculus [30]) was 208.2, the Activity (Mus musculus [31]) was 0.3 and the Activity (Mus musculus [32]) was 0.4. The Dose (Mus musculus [33]) was over 207.1 mg/kg, the Dose (Mus musculus [34]) was over 414.2 mg/kg and the Activity (Mus musculus [35]) was “inactive”. It also gave an Activity (Mus musculus [36]) of over 65, an Activity (Mus musculus [37]) of 2.7 and an Activity (Mus musculus [38]) of 159.3. The Activity (Mus musculus [39]) was 1.5.
